{"source": "ChEMBL document CHEMBL1125789", "about": "“Synthesis and selective class III antiarrhythmic activity of novel N-heteroaralkyl-substituted 1-(aryloxy)-2-propanolamine and related propylamine derivatives” (J Med Chem, 1991)", "key": {"Canis familiaris [1]": {"organism": "Canis familiaris", "assay": "Maximum rate of rise of the upstroke of transmembrane potential, in canine Purkinje Fibers at a concentration of 30 uM at 1000 ms (simulating normal heart rate)", "type": "functional", "conditions": "Canis lupus familiaris, Purkinje fiber", "procedure,_shortened": "(§1)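 Isolated canine Purkinje fiber bundles were driven by square-wave pulses 2.0 ms long at 2× threshold and equilibrated ≥1 h to steady state. Each concentration was superfused 45–60 min before recording, and action potentials were sampled at 4–6 sites per fiber in control and after drug, giving Vmax and APD to −60 mV.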"}, "Canis familiaris [2]": {"organism": "Canis familiaris", "assay": "repolarization to reach -60mV, in canine Purkinje Fibers at a concentration of 30 uM at 1000 ms (simulating normal heart rate)", "type": "functional, Canis lupus familiaris, Purkinje fiber", "procedure,_shortened": "(§2)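 Purkinje fiber bundles were stimulated with square-wave current pulses of 2.0 ms at twice threshold and equilibrated for at least 1 h, or until action potential parameters were steady. Each concentration was superfused for 45-60 min to reach steady state. Action potentials were recorded at four to six sites per fiber, under control and after drug.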"}, "Canis familiaris [3]": {"organism": "Canis familiaris", "assay": "repolarization to reach -60mV, in canine Purkinje Fibers at a concentration of 300 uM at 1000 ms (simulating normal heart rate)", "type": "functional, Canis lupus familiaris, Purkinje fiber", "procedure,_shortened": "as §2"}, "Canis familiaris [4]": {"test_system": "Canis familiaris", "assay": "Ventricular effective refractory period by the compound in open chest anesthetized dog, after iv administration at a dose of 10.0 mg/kg.", "type": "functional, Canis lupus familiaris, Heart"}, "Canis familiaris [5]": {"test_system": "Canis familiaris", "assay": "Ventricular effective refractory period by the compound in open chest anesthetized dog, after iv administration at a dose of 5.0 mg/kg.", "type": "functional, Canis lupus familiaris, Heart", "design": "unit not given here"}, "Canis familiaris [6]": {"test_system": "Canis familiaris", "assay": "Mean arterial pressure by the compound in open chest anesthetized dog, after iv administration at a dose of 5.0 mg/kg.", "type": "functional, Canis lupus familiaris, Artery", "design": "unit not given here", "procedure,_shortened": "(§3)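 Hemodynamics (heart rate, mean arterial pressure) recorded in pentobarbital-anesthetized (30 mg/kg iv, 5 mg/kg per h maintenance) open-chest mongrel dogs during the refractoriness study at BCL 300 ms. Readings were taken before and after iv or intraduodenal compound and expressed as change from control.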"}, "Canis familiaris [7]": {"test_system": "Canis familiaris", "assay": "Atrial conduction time by the compound in open chest anesthetized dog, after iv administration at a dose of 10.0 mg/kg.", "type": "functional, Canis lupus familiaris, Cardiac atrium", "procedure,_shortened": "(§4)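 Mongrel dogs anesthetized with sodium pentobarbital (30 mg/kg iv, then 5 mg/kg per h), chest opened, paced at BCL 300 ms. Atrial conduction time was taken as the interval between electrograms recorded at the proximal and distal sites of the atrial recording electrode array, before and after iv or intraduodenal dosing. Values are changes from control.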"}, "Canis familiaris [8]": {"test_system": "Canis familiaris", "assay": "Atrial effective refractory period by the compound in open chest anesthetized dog, after iv administration at a dose of 5.0 mg/kg.", "type": "functional, Canis lupus familiaris, Cardiac atrium", "design": "unit not given here", "procedure,_shortened": "(§5)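 Open-chest mongrel dogs under sodium pentobarbital anesthesia (30 mg/kg iv plus 5 mg/kg per h), paced at basic cycle length 300 ms. Atrial effective refractory period was determined by electrical stimulation before and after iv or intraduodenal compound and reported as change from control.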"}, "Canis familiaris [9]": {"test_system": "Canis familiaris", "assay": "Mean arterial pressure by the compound in open chest anesthetized dog, after iv administration at a dose of 10.0 mg/kg.", "type": "functional, Canis lupus familiaris, Artery", "procedure,_shortened": "as §3"}, "Canis familiaris [10]": {"test_system": "Canis familiaris", "assay": "Atrial effective refractory period by the compound in open chest anesthetized dog, after iv administration at a dose of 10.0 mg/kg.", "type": "functional, Canis lupus familiaris, Cardiac atrium", "procedure,_shortened": "as §5"}, "Canis familiaris [11]": {"test_system": "Canis familiaris", "assay": "Ventricular conduction time by the compound in open chest anesthetized dog, after iv administration at a dose of 10.0 mg/kg.", "type": "functional, Canis lupus familiaris, Heart", "procedure,_shortened": "(§6)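 Mongrel dogs were anesthetized with sodium pentobarbital (30 mg/kg iv, then 5 mg/kg per h), the chest opened, and the heart paced at BCL 300 ms. Compound was given iv or intraduodenally. Ventricular conduction time was taken as the interval between electrograms at the proximal and distal sites of the recording electrode array. 2-5 dogs per dose.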"}, "Canis familiaris [12]": {"test_system": "Canis familiaris", "assay": "Atrial effective refractory period by the compound in open chest anesthetized dog, after iv administration at a dose of 2.5 mg/kg.", "type": "functional, Canis lupus familiaris, Cardiac atrium", "procedure,_shortened": "as §5"}, "Canis familiaris [13]": {"test_system": "Canis familiaris", "assay": "Ventricular conduction time by the compound in open chest anesthetized dog, after iv administration at a dose of 2.5 mg/kg.", "type": "functional, Canis lupus familiaris, Heart", "procedure,_shortened": "as §6"}, "Canis familiaris [14]": {"test_system": "Canis familiaris", "assay": "Atrial conduction time by the compound in open chest anesthetized dog, after iv administration at a dose of 5.0 mg/kg.", "type": "functional, Canis lupus familiaris, Cardiac atrium", "design": "unit not given here", "procedure,_shortened": "as §4"}, "Canis familiaris [15]": {"test_system": "Canis familiaris", "assay": "Ventricular conduction time by the compound in open chest anesthetized dog, after iv administration at a dose of 5.0 mg/kg.", "type": "functional, Canis lupus familiaris, Heart", "design": "unit not given here", "procedure,_shortened": "as §6"}, "Canis familiaris [16]": {"test_system": "Canis familiaris", "assay": "Heart beat by the compound in open chest anesthetized dog, after iv administration at a dose of 5.0 mg/kg.", "type": "functional, Canis lupus familiaris", "design": "unit not given here", "procedure,_shortened": "as §3"}, "Canis familiaris [17]": {"organism": "Canis familiaris", "assay": "Maximum rate of rise of the upstroke of transmembrane potential, in canine Purkinje Fibers at a concentration of 300 uM at 1000 ms (simulating normal heart rate)", "type": "functional", "conditions": "Canis lupus familiaris, Purkinje fiber", "procedure,_shortened": "as §1"}, "Canis familiaris [18]": {"test_system": "Canis familiaris", "assay": "Mean arterial pressure by the compound in open chest anesthetized dog, after iv administration at a dose of 2.5 mg/kg.", "type": "functional, Canis lupus familiaris, Artery", "procedure,_shortened": "as §3"}, "Canis familiaris [19]": {"test_system": "Canis familiaris", "assay": "Heart beat by the compound in open chest anesthetized dog, after iv administration at a dose of 10.0 mg/kg.", "type": "functional, Canis lupus familiaris", "procedure,_shortened": "as §3"}, "Canis familiaris [20]": {"test_system": "Canis familiaris", "assay": "Ventricular effective refractory period by the compound in open chest anesthetized dog, after iv administration at a dose of 2.5 mg/kg.", "type": "functional, Canis lupus familiaris, Heart"}, "Canis familiaris [21]": {"organism": "Canis familiaris", "assay": "Maximum rate of rise of the upstroke of transmembrane potential, in canine Purkinje Fibers at a concentration of 30 uM at 300 ms (simulating tachycardia)", "type": "functional", "conditions": "Canis lupus familiaris, Purkinje fiber", "procedure,_shortened": "as §1"}, "Canis familiaris [22]": {"organism": "Canis familiaris", "assay": "Repolarization to reach -60mV, in canine Purkinje Fibers at a concentration of 300 uM at 300 ms (simulating tachycardia)", "type": "functional, Canis lupus familiaris, Purkinje fiber", "procedure,_shortened": "as §2"}, "Canis familiaris [23]": {"test_system": "Canis familiaris", "assay": "Heart beat by the compound in open chest anesthetized dog, after iv administration at a dose of 2.5 mg/kg.", "type": "functional, Canis lupus familiaris", "procedure,_shortened": "as §3"}, "Canis familiaris [24]": {"organism": "Canis familiaris", "assay": "Maximum rate of rise of the upstroke of transmembrane potential, in canine Purkinje Fibers at a concentration of 300 uM at 300 ms (simulating tachycardia)", "type": "functional", "conditions": "Canis lupus familiaris, Purkinje fiber", "procedure,_shortened": "as §1"}, "Canis familiaris [25]": {"test_system": "Canis familiaris", "assay": "Atrial conduction time by the compound in open chest anesthetized dog, after iv administration at a dose of 2.5 mg/kg.", "type": "functional, Canis lupus familiaris, Cardiac atrium", "procedure,_shortened": "as §4"}, "Canis familiaris [26]": {"organism": "Canis familiaris", "assay": "Repolarization to reach -60mV, in canine Purkinje Fibers at a concentration of 30 uM at 300 ms (simulating tachycardia)", "type": "functional, Canis lupus familiaris, Purkinje fiber", "procedure,_shortened": "as §2"}}, "data": [{"smiles": "CC(C)NCC(O)c1ccc(NS(C)(=O)=O)cc1", "note": "(racemic) [SOTALOL]", "values": [{"measurement": "Vmax", "setting": "Canis familiaris [1]", "value": 2}, {"measurement": "APD", "setting": "Canis familiaris [2]", "value": 56, "unit": "%"}, {"measurement": "APD", "setting": "Canis familiaris [3]", "value": 86, "unit": "%"}, {"measurement": "VERP", "setting": "Canis familiaris [4]", "value": 30}, {"measurement": "VERP", "setting": "Canis familiaris [5]", "value": 25}, {"measurement": "MBP", "setting": "Canis familiaris [6]", "value": -17}, {"measurement": "ACT", "setting": "Canis familiaris [7]", "value": -4}, {"measurement": "AERP", "setting": "Canis familiaris [8]", "value": 57}, {"measurement": "MBP", "setting": "Canis familiaris [9]", "value": -29}, {"measurement": "AERP", "setting": "Canis familiaris [10]", "value": 68}, {"measurement": "VCT", "setting": "Canis familiaris [11]", "value": -4}, {"measurement": "AERP", "setting": "Canis familiaris [12]", "value": 42}, {"measurement": "VCT", "setting": "Canis familiaris [13]", "value": -1}, {"measurement": "ACT", "setting": "Canis familiaris [14]", "value": -7}, {"measurement": "VCT", "setting": "Canis familiaris [15]", "value": -1}, {"measurement": "HR", "setting": "Canis familiaris [16]", "value": -28}, {"measurement": "Vmax", "setting": "Canis familiaris [17]", "value": -10}, {"measurement": "MBP", "setting": "Canis familiaris [18]", "value": -16}, {"measurement": "HR", "setting": "Canis familiaris [19]", "value": -39}, {"measurement": "VERP", "setting": "Canis familiaris [20]", "value": 19}, {"measurement": "Vmax", "setting": "Canis familiaris [21]", "value": -12}, {"measurement": "APD", "setting": "Canis familiaris [22]", "value": 36, "unit": "%"}, {"measurement": "HR", "setting": "Canis familiaris [23]", "value": -27}, {"measurement": "Vmax", "setting": "Canis familiaris [24]", "value": -20}, {"measurement": "ACT", "setting": "Canis familiaris [25]", "value": -5}, {"measurement": "APD", "setting": "Canis familiaris [26]", "value": 18, "unit": "%"}]}]}
